Compounds with a hit are over-represented: about 1.8% of the library has one in this group of screens.
TbMetRS inhib = T. brucei MetRS inhibitors, primary screen, biochemical, luminescence; purified T. brucei MetRS, ATP depletion, Kinase-Glo luminescence; inhibition, % at 11.9 µM; 360,000 tested, 0.4% active; AID 624268, 2012;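 active = inhibition above a per-plate cutoff of the control wells' mean inhibition plus 3 SD, cut at about 5.5% in these data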;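 note: 0% = DMSO wells median and 100% = median of wells with control inhibitor compound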
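Material – parasite MetRS enzyme · Medium – HEPES-MgCl2-KCl buffer plus DTT, spermine, BSA, pyrophosphatase · Reagent – ATP, methionine and E. coli bulk tRNA substrates · Times – 15 min enzyme-compound preincubation, 2 h reaction, 10 min detection, 25 °C · Measured by – luminescence of leftover ATP · Evaluation – percent inhibition relative to median high and low control wells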
Rin1 Abl inh = inhibitors of Rin1-Abl protein binding, primary screen, biochemical, TR-FRET. Tyrosine-protein kinase ABL1 (Homo sapiens) + Ras and Rab interactor 1 (Homo sapiens), …. AID 588664, 2011. inhibition, % at 7.35 µM. 360,000 tested, 0.4% active; in the data active = inhibition above about 5%, passing the limit was not always enough
PG9 binder = binders of HIV-1 gp120 antibody PG9, primary screen, biochemical, TR-FRET; 360,000 tested, 0.43% active; inhibition, % at 6.7 µM; HIV-1 gp120 / PG9 antibody interaction; AID 624416, 2012; TR-FRET gp120-PG9 antibody binding; in the data active = inhibition above about 8.5%
NR1D1 modulator = modulators of Rev-erb alpha DNA binding, primary screen, biochemical, FITC-DNA, fluorescence polarization, uHTS. Rev-erbα–FITC-DNA binding, 90 min. activity, % at 10 µM. 370,000 tested, 0.79% active. AID 1259318, 2017;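 active = activity above about 14%, limit read from the data; passing the limit was not always enough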;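 note: 0% = DMSO wells with 35 nM protein and 100% = DMSO wells with 750 nM protein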
Target sequence (P20393 whole entry, looked up): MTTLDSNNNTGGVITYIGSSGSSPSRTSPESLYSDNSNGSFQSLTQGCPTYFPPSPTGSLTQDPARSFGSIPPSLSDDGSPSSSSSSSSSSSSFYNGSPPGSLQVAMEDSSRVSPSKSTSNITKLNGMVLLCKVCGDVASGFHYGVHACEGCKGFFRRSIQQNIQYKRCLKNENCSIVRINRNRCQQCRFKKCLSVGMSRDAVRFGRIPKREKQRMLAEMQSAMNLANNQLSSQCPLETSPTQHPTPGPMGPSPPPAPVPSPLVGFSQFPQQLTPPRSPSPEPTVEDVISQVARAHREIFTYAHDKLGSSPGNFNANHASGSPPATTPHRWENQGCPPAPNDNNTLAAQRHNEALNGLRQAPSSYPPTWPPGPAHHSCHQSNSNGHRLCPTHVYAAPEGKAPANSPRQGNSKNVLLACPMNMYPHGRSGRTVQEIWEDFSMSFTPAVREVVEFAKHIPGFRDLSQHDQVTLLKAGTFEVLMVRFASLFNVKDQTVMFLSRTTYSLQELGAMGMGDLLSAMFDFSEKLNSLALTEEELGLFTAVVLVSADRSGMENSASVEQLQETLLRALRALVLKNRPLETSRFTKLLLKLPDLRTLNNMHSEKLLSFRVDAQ
TbMetRS confirm = T. brucei MetRS inhibitors, confirmation, biochemical, luminescence. shares compounds with TbMetRS inhib. AID 624412, 2012. T. brucei MetRS enzyme, luminescence (ATP depletion). 1,400 tested, 93% active. inhibition, % at 11.9 µM; in the data active = inhibition above about 7%
Jurkat tox = Jurkat T cell cytotoxicity, cytotoxicity control for T. brucei MetRS inhibitor project, luminescence, high throughput; AID 624413, 2012; Jurkat cells viability, ATP luminescence; 1,400 tested, 12% active; inhibition, % at 8.3 µM; shares compounds with TbMetRS inhib; in the data active = inhibition above about 15%;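 note: 0% = vehicle and 100% = reference inhibitor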
TbMetRS FP orth = T. brucei MetRS inhibitors, orthogonal assay for T. brucei MetRS inhibitor project, biochemical, fluorescence polarization. shares compounds with TbMetRS inhib. purified T. brucei MetRS. inhibition, % at 11.9 µM. 1,400 tested, 44% active; in the data active = inhibition above about 17%;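 note: 0% = vehicle wells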
Starred values were filed as active, the others as inactive; x = no result shown.

SMILES	TbMetRS inhib	Rin1 Abl inh	PG9 binder	NR1D1 modulator	TbMetRS confirm	Jurkat tox	TbMetRS FP orth
COc1ccc(C(=O)NCc2ccccc2)cc1Br	0.8	0.4	1.3	3.6	x	x	x
CCOc1ccc2[nH]c3c(=O)n(CCc4ccc(OC)cc4)cnc3c2c1	-0.1	-4.3	-0.6	3.4	x	x	x
Cn1cc(Cl)c(/C(N)=N/OC(=O)c2ccccc2C(F)(F)F)n1	-0.5	3.9	-0.3	-5.4	x	x	x
O=[N+]([O-])c1ccc(Cl)c(CN2CCN(c3ncccn3)CC2)c1	-0.8	0.1	-1.1	-6.1	x	x	x
Cc1ccc(C)c(S(=O)(=O)NCCC(=O)N2CCCC(C(N)=O)C2)c1 (configuration not stated)	0.0	2.4	1.8	-0.2	x	x	x
C=C(C)CN1C(=O)C2(OCCO2)c2ccccc21	0.1	-0.7	1.0	0.6	x	x	x
CCOC(=O)CNC(=O)CSc1ccc(-c2nc3ccccc3[nH]2)cn1	9.1*	-2.2	-2.0	-0.9	27.6*	6.5	9.6
Cc1cc(NC(=O)CCNS(=O)(=O)c2cc(Br)cnc2N)ccc1Br	30.9*	-0.9	-0.8	1.9	47.4*	5.8	29.3*
Cc1cc(C)c(O)c(-c2cc(C(=O)NCCc3ccc(S(N)(=O)=O)cc3)[nH]n2)c1	5.7*	2.7	-0.4	-2.2	15.3*	3.5	17.1*
COc1ccc(C(=O)Nc2ccccc2C(=O)Nc2ccc(C(=O)O)cc2)cc1	2.2	-2.3	-0.2	-5.5	x	x	x
O=C(COC(=O)Cn1cnc2ccccc21)Nc1cccc(S(=O)(=O)N2CCOCC2)c1	35.1*	4.4	-2.9	-0.8	56.8*	1.8	31.5*
CC(=O)Cc1nsc(Nc2ccc(Cl)cc2)n1	10.0*	-2.1	-0.6	-0.8	4.5	2.0	5.4
O=C(c1c[nH]c2ccccc12)C(Cl)c1ccccc1 (configuration not stated)	24.7*	3.1	0.3	-1.7	45.4*	45.4*	23.5*
C[C@@H]1CNC(=O)c2c(C(=O)N(C)Cc3ccccc3)ncn21	x	x	-1.4	-2.0	x	x	x
Cc1cc(C)nc(NS(=O)(=O)c2ccc(NC(=O)Nc3ccccc3F)cc2)n1	7.3*	1.8	-0.4	2.6	16.2*	-8.2	2.3
O=c1[nH]c(Cc2cccc(C(F)(F)F)c2)nc2ccccc12	51.1*	1.8	2.3	0.6	55.5*	-4.5	26.7*
N#Cc1ccc(CSc2nnc(Nc3ccccc3)s2)cc1	52.3*	-1.1	-0.2	-3.2	63.9*	-1.4	39.0*
Nc1ccn(C2CCCO2)c(=O)n1 (configuration not stated)	0.1	2.9	-0.4	8.0	x	x	x
CN(C)C=Nc1ncc2c3ccccc3n(CCN(C)C)c2c1C#N	0.1	-2.0	-0.9	-0.2	x	x	x
O=C(CNC(=O)c1ccc(Br)cc1)N/N=C/c1ccc[nH]1	23.1*	-1.7	0.0	-6.8	47.1*	9.7	21.8*
Cc1ccc(NC(=S)NCCSc2ccc(Cl)cc2)cc1	-0.3	-5.5	-1.2	3.3	x	x	x
O=C(Nc1ccccc1)c1ccc(=O)n(Cc2cccc(Cl)c2)c1	42.6*	2.5	-1.2	-4.7	57.7*	6.0	27.8*
Cc1ccccc1NS(=O)(=O)c1cccc(C(=O)Nc2cccc(C(=O)O)c2)c1	0.2	-3.1	-1.2	-4.0	x	x	x
CCc1cc(=O)oc2cc(C)cc(OCC(=O)NC(Cc3c[nH]c4ccc(O)cc34)C(=O)O)c12 (configuration not stated)	6.6*	0.6	-3.1	-8.8	9.7*	7.5	4.0
COC(=O)[C@]12C[C@H](CC(=O)NCCC(C)C)C(=O)N(Cc3cccc4ccccc34)C1=C[C@H](C(C)(C)C)O[C@@H]2C	x	x	x	4.8	x	x	x
SMILES	TbMetRS inhib	Rin1 Abl inh	PG9 binder	NR1D1 modulator	TbMetRS confirm	Jurkat tox	TbMetRS FP orth
CC(=O)C[C@@H](O)CC(=O)[C@H]1OC(=O)CCCCCCCCc2ccccc21	-0.3	2.0	0.8	1.8	x	x	x
Cc1cc(NC(=O)CSc2ncnc3c2cnn3-c2ccccc2)no1	-0.9	-4.3	0.6	3.1	x	x	x
Cn1nc(C(=O)OCC(=O)Nc2ccc(Cl)cc2Cl)c2ccccc2c1=O	-0.6	-0.3	-0.3	10.0	x	x	x
CCCCNC(=O)O[C@H]1CC[C@@]23CCCN2C(=O)CCC[C@H]3[C@H]1CCC	x	x	x	-0.8	x	x	x
O=C(CN1C(=O)/C(=C2\SC(=S)N(CCS(=O)(=O)O)C2=O)c2ccccc21)Nc1cccc(Br)c1	19.2*	2.9	-0.2	-1.1	19.7*	-4.8	0.8
Cc1ccc(-c2nnc(SCC(=O)Nc3ccc4c(c3)OCCO4)n2-c2ccc(C)cc2)cc1	x	x	x	-8.3	x	x	x
S=c1[nH]nc(CCc2nc3ccccc3[nH]2)n1-c1cccc(Cl)c1	7.7*	1.2	0.6	4.5	14.1*	-6.5	0.8
O=C(Nn1c(O)c(C=C2N=c3ccccc3=N2)sc1=S)c1ccc(Cl)cc1	6.4*	1.2	1.3	7.5	21.0*	5.5	30.1*
Cc1ccc(NC(=O)CCNS(=O)(=O)c2cc(Br)cnc2N)cc1Cl	44.0*	-3.5	0.8	-1.0	58.4*	7.1	21.5*
CN(C)S(=O)(=O)c1cccc(NC(=O)Cc2ccc(Cl)cc2)c1	14.9*	-1.6	0.0	5.0	27.3*	3.1	20.8*
O=C(N[C@H](Cc1ccccc1)C(=O)NCc1ccco1)[C@H]1O[C@@H](n2ccc(=O)[nH]c2=O)[C@H](O)[C@@H]1O	x	x	1.2	4.1	x	x	x
O=C(COc1ccccc1)Nc1cccc(-c2nc3ccccc3[nH]2)c1	20.9*	-1.5	-1.0	-3.1	43.0*	4.2	26.2*
OC(c1cc(F)cc(Cl)c1)c1ncc(-c2ccccc2Cl)[nH]1 (configuration not stated)	23.8*	-1.2	0.3	-3.9	58.5*	3.7	24.0*
O=C(Cn1[nH]c(=O)c2ccccc2c1=O)NC1CCCCCC1	-0.9	0.9	-0.1	-0.8	x	x	x
O=c1cc(-c2ccc(O)c(O)c2)oc2ccc3ccccc3c12	-0.3	1.2	0.9	-12.3	x	x	x
CCCCOCCCNc1ncnc2c1[nH]c1ccccc12	92.7*	-2.4	-2.7	-4.2	105.9*	44.0*	95.5*
CC(C)[C@H](N)C(=O)O	x	x	x	-7.1	x	x	x
N#Cc1ccccc1CSc1ccc(-c2nc3ccccc3[nH]2)cn1	11.3*	-3.6	-0.9	7.1	24.3*	12.1	20.8*

High-throughput results (PubChem)
